Measurements: ChEMBL document CHEMBL3774321, “Systematic diversification of benzylidene heterocycles yields novel inhibitor scaffolds selective for Dyrk1A, Clk1 and CK2” (Eur J Med Chem, 2016)
One block for each compound: values may come before it. The source made the active and inactive calls. No cut-off for these calls is given here.

Assays:
[1] = biological target: BDNF/NT-3 growth factors receptor (Homo sapiens) (UniProt Q16620); assay: Inhibition of recombinant human His-tagged NTRK2 expressed in baculovirus expression system at 5 uM by lantha screen kinase binding assay relative to control
Chain of BDNF/NT-3 growth factors receptor (Homo sapiens) (Q16620 32-822 limits assumed): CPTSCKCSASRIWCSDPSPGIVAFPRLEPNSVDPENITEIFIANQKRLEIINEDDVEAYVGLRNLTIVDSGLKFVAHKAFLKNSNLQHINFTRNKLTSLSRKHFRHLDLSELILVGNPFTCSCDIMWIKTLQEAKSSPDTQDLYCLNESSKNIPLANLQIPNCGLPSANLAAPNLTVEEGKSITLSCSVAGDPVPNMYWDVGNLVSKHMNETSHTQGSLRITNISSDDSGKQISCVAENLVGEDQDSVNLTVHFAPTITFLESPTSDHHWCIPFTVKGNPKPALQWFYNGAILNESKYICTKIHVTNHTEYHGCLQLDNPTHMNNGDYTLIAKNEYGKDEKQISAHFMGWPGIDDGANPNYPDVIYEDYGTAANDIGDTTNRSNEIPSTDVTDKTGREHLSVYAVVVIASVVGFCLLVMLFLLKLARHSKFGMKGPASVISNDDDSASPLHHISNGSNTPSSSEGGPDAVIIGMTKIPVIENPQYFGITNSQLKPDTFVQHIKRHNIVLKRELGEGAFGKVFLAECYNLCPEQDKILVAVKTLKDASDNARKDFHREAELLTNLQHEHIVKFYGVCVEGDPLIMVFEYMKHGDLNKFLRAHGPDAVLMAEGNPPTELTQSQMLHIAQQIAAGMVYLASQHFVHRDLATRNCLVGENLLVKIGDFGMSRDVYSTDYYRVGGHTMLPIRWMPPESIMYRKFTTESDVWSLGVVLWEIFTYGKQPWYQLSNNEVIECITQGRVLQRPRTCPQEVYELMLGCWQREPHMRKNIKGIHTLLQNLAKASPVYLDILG
Procedure, shortened: (§1)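 Binding-displacement format: the compound competes with an Alexa Fluor-conjugated tracer for binding to the kinase ATP site, rather than a peptide phosphorylation read-out.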

[2] = biological target: Casein kinase I isoform delta (Homo sapiens) (UniProt P48730); assay: Inhibition of full length recombinant human GST-tagged CSNK1D expressed in baculovirus expression system at 5 uM by lantha screen kinase binding assay relative to control
[3] = biological target: Serine/threonine-protein kinase 26 (Homo sapiens) (UniProt Q9P289); assay: Inhibition of full length recombinant human GST-tagged MST4 expressed in baculovirus expression system at 5 uM by lantha screen kinase binding assay relative to control
Chain of Serine/threonine-protein kinase 26 (Homo sapiens) (Q9P289 2-416 limits assumed): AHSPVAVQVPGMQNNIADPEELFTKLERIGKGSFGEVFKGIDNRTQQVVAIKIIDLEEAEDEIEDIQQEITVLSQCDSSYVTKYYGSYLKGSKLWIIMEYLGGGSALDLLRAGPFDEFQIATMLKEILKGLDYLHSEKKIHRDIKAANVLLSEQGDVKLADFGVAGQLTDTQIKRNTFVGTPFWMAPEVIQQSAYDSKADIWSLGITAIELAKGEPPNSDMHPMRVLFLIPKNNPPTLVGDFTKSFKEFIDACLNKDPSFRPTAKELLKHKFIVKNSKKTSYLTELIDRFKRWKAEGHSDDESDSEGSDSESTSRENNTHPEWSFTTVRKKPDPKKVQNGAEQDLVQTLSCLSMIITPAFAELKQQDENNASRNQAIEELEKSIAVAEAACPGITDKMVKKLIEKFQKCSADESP

[4] = biological target: T1, Epidermal growth factor receptor (Homo sapiens, UniProt P00533); assay: Inhibition of recombinant human GST-tagged EGFR expressed in baculovirus expression system at 5 uM by lantha screen kinase binding assay relative to control; procedure, shortened: as §1
T1 sequence (P00533 whole entry): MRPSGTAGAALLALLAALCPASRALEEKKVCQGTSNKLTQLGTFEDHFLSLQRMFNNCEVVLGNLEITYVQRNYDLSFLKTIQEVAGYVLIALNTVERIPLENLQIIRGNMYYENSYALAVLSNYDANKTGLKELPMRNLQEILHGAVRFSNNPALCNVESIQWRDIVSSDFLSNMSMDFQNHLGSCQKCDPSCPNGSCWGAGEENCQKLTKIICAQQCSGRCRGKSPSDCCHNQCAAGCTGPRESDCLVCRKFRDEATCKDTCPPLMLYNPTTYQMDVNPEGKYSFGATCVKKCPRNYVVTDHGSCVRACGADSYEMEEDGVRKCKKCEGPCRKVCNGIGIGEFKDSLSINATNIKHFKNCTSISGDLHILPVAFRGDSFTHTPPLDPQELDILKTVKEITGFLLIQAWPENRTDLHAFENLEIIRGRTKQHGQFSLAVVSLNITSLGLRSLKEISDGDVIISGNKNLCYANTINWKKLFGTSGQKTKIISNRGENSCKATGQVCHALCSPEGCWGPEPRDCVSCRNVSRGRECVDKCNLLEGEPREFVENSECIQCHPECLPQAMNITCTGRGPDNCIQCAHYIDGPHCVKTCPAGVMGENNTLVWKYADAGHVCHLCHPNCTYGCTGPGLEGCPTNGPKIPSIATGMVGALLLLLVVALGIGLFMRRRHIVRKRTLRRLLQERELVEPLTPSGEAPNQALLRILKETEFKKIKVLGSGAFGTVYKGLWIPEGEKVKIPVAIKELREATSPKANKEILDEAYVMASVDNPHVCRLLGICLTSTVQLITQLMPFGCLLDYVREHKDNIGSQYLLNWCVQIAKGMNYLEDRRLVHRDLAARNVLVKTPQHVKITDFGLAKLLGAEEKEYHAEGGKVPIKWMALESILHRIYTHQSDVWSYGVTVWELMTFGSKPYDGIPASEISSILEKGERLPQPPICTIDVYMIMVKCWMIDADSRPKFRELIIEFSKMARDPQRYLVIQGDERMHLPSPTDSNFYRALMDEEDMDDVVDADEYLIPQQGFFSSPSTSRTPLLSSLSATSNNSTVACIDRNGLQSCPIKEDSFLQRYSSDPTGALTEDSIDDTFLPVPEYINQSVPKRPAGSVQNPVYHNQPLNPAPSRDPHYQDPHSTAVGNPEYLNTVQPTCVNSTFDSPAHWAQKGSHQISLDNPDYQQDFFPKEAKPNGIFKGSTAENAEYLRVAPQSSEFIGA

[5] = biological target: Homeodomain-interacting protein kinase 1 (Homo sapiens) (UniProt Q86Z02); assay: Inhibition of recombinant human N-terminal GST-tagged HIPK1 expressed in baculovirus expression system at 5 uM by lantha screen kinase binding assay relative to control; procedure, shortened: as §1
[6] = biological target: Serine/threonine-protein kinase pim-2 (Homo sapiens) (UniProt Q9P1W9); assay: Inhibition of full length recombinant human GST-tagged PIM2 expressed in baculovirus expression system at 5 uM by lantha screen kinase binding assay relative to control
Chain of Serine/threonine-protein kinase pim-2 (Homo sapiens) (Q9P1W9 whole entry, looked up): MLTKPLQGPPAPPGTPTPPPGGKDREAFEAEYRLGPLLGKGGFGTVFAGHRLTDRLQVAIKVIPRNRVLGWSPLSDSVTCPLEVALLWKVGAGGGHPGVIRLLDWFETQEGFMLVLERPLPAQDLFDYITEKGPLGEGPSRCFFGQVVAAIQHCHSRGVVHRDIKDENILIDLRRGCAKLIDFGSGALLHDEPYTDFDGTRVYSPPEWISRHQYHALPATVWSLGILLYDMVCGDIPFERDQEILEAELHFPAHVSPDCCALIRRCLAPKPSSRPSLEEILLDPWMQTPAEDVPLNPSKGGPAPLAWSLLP

[7] = biological target: Calcium/calmodulin-dependent protein kinase type II subunit alpha (Homo sapiens) (UniProt Q9UQM7); assay: Inhibition of full length recombinant human His-tagged CAMK2A expressed in baculovirus expression system at 5 uM by lantha screen kinase binding assay relative to control
[8] = biological target: Cyclin-dependent kinase 5/CDK5 activator 1 (Homo sapiens) (UniProt Q00535+Q15078); assay: Inhibition of full length recombinant human GST-tagged, His-tagged CDK5/p25 expressed in baculovirus expression system at 5 uM by lantha screen kinase binding assay
[9] = biological target: cAMP-dependent protein kinase catalytic subunit alpha (Homo sapiens) (UniProt P17612); assay: Inhibition of recombinant human His-tagged PRKACA expressed in Escherichia coli at 5 uM by lantha screen kinase binding assay relative to control; procedure, shortened: as §1
[10] = biological target: Serine/threonine-protein kinase D2 (Homo sapiens) (UniProt Q9BZL6); assay: Inhibition of full length recombinant human GST-tagged PRKD2 expressed in baculovirus expression system at 5 uM by lantha screen kinase binding assay relative to control
Chain of Serine/threonine-protein kinase D2 (Homo sapiens) (Q9BZL6 whole entry, canonical isoform): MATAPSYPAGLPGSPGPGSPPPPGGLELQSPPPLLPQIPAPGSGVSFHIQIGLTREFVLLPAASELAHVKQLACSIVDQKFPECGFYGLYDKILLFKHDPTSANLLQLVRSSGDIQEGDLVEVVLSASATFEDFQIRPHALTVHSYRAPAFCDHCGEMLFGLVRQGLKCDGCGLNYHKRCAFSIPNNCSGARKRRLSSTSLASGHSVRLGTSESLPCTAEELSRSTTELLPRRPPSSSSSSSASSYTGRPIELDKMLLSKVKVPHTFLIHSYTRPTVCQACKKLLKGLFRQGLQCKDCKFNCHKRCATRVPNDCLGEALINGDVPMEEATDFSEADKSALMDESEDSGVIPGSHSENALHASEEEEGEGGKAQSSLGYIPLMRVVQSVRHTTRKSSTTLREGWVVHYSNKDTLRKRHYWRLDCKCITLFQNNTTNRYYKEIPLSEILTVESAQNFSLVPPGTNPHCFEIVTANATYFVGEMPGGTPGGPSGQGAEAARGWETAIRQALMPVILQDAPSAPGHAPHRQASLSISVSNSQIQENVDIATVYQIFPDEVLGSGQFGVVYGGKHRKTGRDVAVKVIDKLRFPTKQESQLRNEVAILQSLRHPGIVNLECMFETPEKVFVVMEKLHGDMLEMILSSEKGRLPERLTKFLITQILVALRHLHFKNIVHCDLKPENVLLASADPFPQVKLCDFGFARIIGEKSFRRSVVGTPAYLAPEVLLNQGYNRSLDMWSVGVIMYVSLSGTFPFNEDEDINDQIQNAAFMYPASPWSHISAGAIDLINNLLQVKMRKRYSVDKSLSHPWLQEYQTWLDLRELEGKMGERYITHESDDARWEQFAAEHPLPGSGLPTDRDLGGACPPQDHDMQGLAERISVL

[11] = biological target: T2, Myosin light chain kinase 2, skeletal/cardiac muscle (Homo sapiens, UniProt Q9H1R3); assay: Inhibition of full length recombinant human N-terminal GST-tagged skeletal MYLK2 expressed in baculovirus expression system at 5 uM by lantha screen kinase binding assay relative to control; procedure, shortened: as §1
T2 sequence (Q9H1R3 whole entry): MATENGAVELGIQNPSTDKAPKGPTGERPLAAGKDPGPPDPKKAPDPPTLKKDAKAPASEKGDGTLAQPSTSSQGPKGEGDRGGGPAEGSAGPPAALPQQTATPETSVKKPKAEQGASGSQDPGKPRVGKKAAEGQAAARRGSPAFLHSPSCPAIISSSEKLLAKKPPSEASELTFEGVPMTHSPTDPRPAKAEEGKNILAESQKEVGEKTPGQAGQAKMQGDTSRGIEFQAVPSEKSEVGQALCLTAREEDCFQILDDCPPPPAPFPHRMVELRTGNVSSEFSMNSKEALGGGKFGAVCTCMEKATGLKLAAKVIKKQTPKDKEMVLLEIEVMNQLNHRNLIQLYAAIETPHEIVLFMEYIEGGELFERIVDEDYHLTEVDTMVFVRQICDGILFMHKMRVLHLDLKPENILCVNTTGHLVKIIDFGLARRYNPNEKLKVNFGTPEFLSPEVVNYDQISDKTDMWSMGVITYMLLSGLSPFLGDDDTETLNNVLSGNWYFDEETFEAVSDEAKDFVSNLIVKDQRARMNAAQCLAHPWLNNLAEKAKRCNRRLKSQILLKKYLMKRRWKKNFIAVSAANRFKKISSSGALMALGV

[12] = biological target: Dual specificity tyrosine-phosphorylation-regulated kinase 4 (Homo sapiens) (UniProt Q9NR20); assay: Inhibition of full length recombinant human GST-tagged DYRK4 expressed in baculovirus expression system at 1 uM by lantha screen kinase binding assay relative to control
[13] = biological target: T2, Myosin light chain kinase 2, skeletal/cardiac muscle; assay: Inhibition of full length recombinant human N-terminal GST-tagged skeletal MYLK2 expressed in baculovirus expression system at 1 uM by lantha screen kinase binding assay relative to control; procedure, shortened: as §1
[14] = biological target: Serine/threonine-protein kinase D2 (Homo sapiens) (UniProt Q9BZL6); assay: Inhibition of full length recombinant human GST-tagged PRKD2 expressed in baculovirus expression system at 1 uM by lantha screen kinase binding assay relative to control
[15] = biological target: Casein kinase I isoform gamma-3 (Homo sapiens) (UniProt Q9Y6M4); assay: Inhibition of full length recombinant human GST-tagged CSNK1G3 expressed in baculovirus expression system at 1 uM by lantha screen kinase binding assay relative to control
[16] = biological target: Serine/threonine-protein kinase 26 (Homo sapiens) (UniProt Q9P289); assay: Inhibition of full length recombinant human GST-tagged MST4 expressed in baculovirus expression system at 1 uM by lantha screen kinase binding assay relative to control
[17] = biological target: MAP kinase-interacting serine/threonine-protein kinase 2 (Homo sapiens) (UniProt Q9HBH9); assay: Inhibition of full length recombinant human N-terminal GST-tagged MKNK2 expressed in insect cells at 1 uM by lantha screen kinase binding assay relative to control; procedure, shortened: as §1
[18] = biological target: Serine/threonine-protein kinase pim-2 (Homo sapiens) (UniProt Q9P1W9); assay: Inhibition of full length recombinant human GST-tagged PIM2 expressed in baculovirus expression system at 1 uM by lantha screen kinase binding assay relative to control
[19] = biological target: Homeodomain-interacting protein kinase 1 (Homo sapiens) (UniProt Q86Z02); assay: Inhibition of recombinant human N-terminal GST-tagged HIPK1 expressed in baculovirus expression system at 1 uM by lantha screen kinase binding assay relative to control; procedure, shortened: as §1
[20] = biological target: Dual specificity protein kinase CLK4 (Homo sapiens, UniProt Q9HAZ1); conditions: 1 uM
[21] = biological target: Dual specificity protein kinase CLK3 (Homo sapiens, UniProt P49761); assay: Inhibition of recombinant human GST-tagged CLK3 expressed in baculovirus expression system by lantha screen kinase binding assay; procedure, shortened: as §1
[22] = biological target: T2, Myosin light chain kinase 2, skeletal/cardiac muscle; assay: Inhibition of full length recombinant human N-terminal GST-tagged MLCK expressed in baculovirus expression system by lantha screen kinase binding assay; procedure, shortened: as §1
[23] = biological target: BDNF/NT-3 growth factors receptor (Homo sapiens) (UniProt Q16620); assay: Inhibition of recombinant human His-tagged NTRK2 expressed in baculovirus expression system at 1 uM by lantha screen kinase binding assay relative to control; procedure, shortened: as §1
[24] = biological target: Activin receptor type-1 (Homo sapiens) (UniProt Q04771); assay: Inhibition of recombinant human GST-tagged ACVR1 expressed in baculovirus expression system at 1 uM by lantha screen kinase binding assay relative to control; procedure, shortened: as §1
[25] = biological target: Serine/threonine-protein kinase 17A (Homo sapiens, UniProt Q9UEE5); assay: Inhibition of STK17A (unknown origin)
Chain of Serine/threonine-protein kinase 17A (Q9UEE5 whole entry): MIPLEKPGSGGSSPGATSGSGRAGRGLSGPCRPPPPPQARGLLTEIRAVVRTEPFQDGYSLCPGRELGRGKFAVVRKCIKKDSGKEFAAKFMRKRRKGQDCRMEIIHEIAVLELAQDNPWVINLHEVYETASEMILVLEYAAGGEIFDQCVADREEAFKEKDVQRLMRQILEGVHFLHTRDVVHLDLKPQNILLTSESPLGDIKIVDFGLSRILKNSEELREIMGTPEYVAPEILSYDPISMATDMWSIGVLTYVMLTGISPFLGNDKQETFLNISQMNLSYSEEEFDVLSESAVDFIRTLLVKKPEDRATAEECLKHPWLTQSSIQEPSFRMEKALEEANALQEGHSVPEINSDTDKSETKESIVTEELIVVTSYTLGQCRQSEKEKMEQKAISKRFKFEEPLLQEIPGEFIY

[26] = biological target: T1, Epidermal growth factor receptor; assay: Inhibition of recombinant human GST-tagged EGFR expressed in baculovirus expression system at 1 uM by lantha screen kinase binding assay relative to control; procedure, shortened: as §1
[27] = biological target: T3, Serine/threonine-protein kinase pim-1 (Homo sapiens, UniProt P11309); assay: Inhibition of PIM1 (unknown origin) at 1 uM relative to control
T3 sequence (P11309 whole entry, looked up): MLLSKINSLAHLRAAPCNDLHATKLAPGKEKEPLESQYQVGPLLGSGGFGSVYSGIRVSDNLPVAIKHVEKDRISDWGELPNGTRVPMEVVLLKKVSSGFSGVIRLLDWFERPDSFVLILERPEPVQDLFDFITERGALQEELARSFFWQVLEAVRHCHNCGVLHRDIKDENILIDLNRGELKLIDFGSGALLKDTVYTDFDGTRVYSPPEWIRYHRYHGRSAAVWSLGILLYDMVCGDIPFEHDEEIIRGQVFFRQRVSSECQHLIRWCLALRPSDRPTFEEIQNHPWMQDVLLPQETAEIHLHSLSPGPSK
Procedure, shortened: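 Single-point screen at 1 μM compound. Percent inhibition is the mean of two separate measurements, each run in duplicate.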

[28] = biological target: Casein kinase I isoform gamma-2 (Homo sapiens) (UniProt P78368); assay: Inhibition of full length recombinant human His-tagged CSNK1G2 expressed in baculovirus expression system at 1 uM by lantha screen kinase binding assay relative to control
[29] = biological target: Serine/threonine-protein kinase 17A (Homo sapiens) (UniProt Q9UEE5); assay: Inhibition of STK17A (unknown origin) at 1 uM relative to control
Chain of Serine/threonine-protein kinase 17A (Homo sapiens) (Q9UEE5 whole entry): as the sequence (Q9UEE5 whole entry) above

[30] = biological target: Glycogen synthase kinase-3 beta (Homo sapiens) (UniProt P49841); assay: Inhibition of full length recombinant human His-tagged GSK3beta expressed in baculovirus expression system at 1 uM by lantha screen kinase binding assay relative to control; procedure, shortened: as §1
[31] = biological target: Myosin light chain kinase, smooth muscle (Homo sapiens) (UniProt Q15746); assay: Inhibition of recombinant human GST-tagged MYLK expressed in baculovirus expression system at 1 uM by lantha screen kinase binding assay relative to control; procedure, shortened: as §1
[32] = biological target: T3, Serine/threonine-protein kinase pim-1; assay: Inhibition of PIM1 (unknown origin) at 5 uM relative to control
[33] = biological target: Serine/threonine-protein kinase 17A (Homo sapiens) (UniProt Q9UEE5); assay: Inhibition of STK17A (unknown origin) at 5 uM relative to control
HEK293 = assay: Cytotoxicity against HEK293 cells up to 20 uM; assay type: cell-based; conditions: human

inhibition [1]: inactive | inhibition [2]: inactive | inhibition [3]: inactive | inhibition [4]: inactive | inhibition [5]: inactive | inhibition [6]: inactive | inhibition [7]: inactive | inhibition [8]: inactive | inhibition [9]: inactive | inhibition [10]: inactive | inhibition [11]: inactive
SMILES: O=C1NC(=S)S/C1=C\c1ccc2ncsc2c1

inhibition [12]: 39% | inhibition [13]: 35% | inhibition [14]: 19% | inhibition [15]: 17% | inhibition [16]: inactive | inhibition [17]: 34% | inhibition [18]: 31% | inhibition [19]: 33% | inhibition [20]: 97% | IC50 [21]: 86.6 nM | IC50 [22]: 157 nM | inhibition [23]: 3% | inhibition [24]: 37% | IC50 [25]: 12.8 nM | inhibition [26]: inactive | inhibition [27]: 89% | inhibition [28]: 43% | inhibition [29]: 97% | inhibition [30]: 10% | inhibition [31]: 48%
SMILES: O=C1NC(=S)S/C1=C\c1ccc2ncccc2c1

inhibition [32]: 19% | inhibition [33]: 28%
SMILES: CC1C/C(=C\c2ccc3c(c2)CCO3)C(=O)O1 (centres undefined)

SMILES: O=C1OCC/C1=C\c1ccc2ncsc2c1
Activity (HEK293): Non-toxic
